The source made the active and inactive calls. The rule behind the calls is not given here.
Assays:
Rodentolepis nana [1] = experiment: Anthelmintic activity against Hymenolepis nana infected in mouse assessed as reduction in worm burden at 300 mg/kg bid for 5 days relative to control; assay type: functional; set-up: scale not given: the % may be the effect or the level left
How it was run: (§1)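 Mice carried the tapeworm *H. nana* and were dosed at 300, 100, 50, 25, 10, 5 or 2.5 mg/kg. Activity was read as percent reduction in worm burden, and significance was tested by Mann-Whitney U test. The rest of the procedure follows an earlier publication.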

Rodentolepis nana [2] = experiment: Anthelmintic activity against Hymenolepis nana infected in mouse assessed as reduction in worm burden at 100 mg/kg bid for 5 days relative to control; assay type: functional; how it was run: as §1
Rodentolepis nana [3] = experiment: Anthelmintic activity against Hymenolepis nana infected in mouse assessed as reduction in worm burden at 50 mg/kg bid for 5 days relative to control; assay type: functional; set-up: scale not given: the % may be the effect or the level left; how it was run: as §1
Rodentolepis nana [4] = experiment: Anthelmintic activity against Hymenolepis nana infected in mouse assessed as reduction in worm burden at 25 mg/kg bid for 5 days relative to control; assay type: functional; set-up: scale not given: the % may be the effect or the level left; how it was run: as §1
Rodentolepis nana [5] = experiment: Anthelmintic activity against Hymenolepis nana infected in mouse assessed as reduction in worm burden at 10 mg/kg bid for 5 days relative to control; assay type: functional; how it was run: as §1
Mus musculus = experiment: Toxicity in mouse infected with Hymenolepis nana at 300 mg/kg bid for 5 days; assay type: organism-based; set-up: dose 300 mg/kg; conditions: in vivo, 120 h
Taenia crassiceps = experiment: Anthelmintic activity against Taenia crassiceps infected in beagle dog assessed as complete parasite clearance at 100 mg/kg after 9 days; assay type: functional, organism-based; set-up: dose 100 mg/kg
How it was run: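 Dogs received a recently isolated *T. crassiceps* strain as 40 cysts per dog, taken from mice and given perorally in gelatin capsules to young beagles. On day 37, drug was given in gelatin capsules, three dogs per test. Dogs were sacrificed 9 days after treatment, and intestinal scolices were counted as worms recovered at necropsy.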

Rodentolepis nana [6] = experiment: Anthelmintic activity against Hymenolepis nana infected in mouse assessed as reduction in worm burden at 5 mg/kg bid for 5 days relative to control; assay type: functional; set-up: scale not given: the % may be the effect or the level left; how it was run: as §1
Rodentolepis nana [7] = experiment: Anthelmintic activity against Hymenolepis nana infected in mouse assessed as reduction in worm burden at 2.5 mg/kg bid for 5 days relative to control; assay type: functional; set-up: scale not given: the % may be the effect or the level left; how it was run: as §1
Taenia pisiformis = experiment: Anthelmintic activity against Taenia pisiformis infected in beagle dog assessed as complete parasite clearance at 50 to 150 mg/kg, po after 10 days; assay type: functional, organism-based
How it was run: (§2)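 Beagles infected with *T. pisiformis*, aged from puppies to 2–3 years, received single oral doses of 50–150 mg/kg body weight. Readouts were worm clearance plus observation for emesis and other untoward clinical signs.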

Canis familiaris [8] = experiment: Toxicity in beagle dog assessed as emesis at 50 to 150 mg/kg, po; assay type: organism-based, Canis lupus familiaris; set-up: dose 50-150 mg/kg, route oral; conditions: in vivo; how it was run: as §2
Canis familiaris [9] = experiment: Toxicity in beagle dog assessed as untoward clinical signs at 50 to 150 mg/kg, po; assay type: organism-based, Canis lupus familiaris; set-up: dose 50-150 mg/kg, route oral; conditions: in vivo; how it was run: as §2
Syphacia obvelata [10] = experiment: Anthelmintic activity against Syphacia obvelata infected in mouse assessed as complete parasite clearance at 50 mg/kg bid for 5 days; assay type: functional, organism-based; set-up: dose 50 mg/kg
Syphacia obvelata [11] = experiment: Anthelmintic activity against Syphacia obvelata infected in mouse assessed as reduction in worm burden at 10 mg/kg bid for 5 days relative to control; assay type: functional; set-up: scale not given: the % may be the effect or the level left
Moniezia = experiment: Anthelmintic activity against Moniezia species infected in sheep assessed as complete parasite clearance at 50 mg/kg for 3 days administered as drench solution; assay type: functional, organism-based; set-up: dose 50 mg/kg
How it was run: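 Sheep were naturally infected. Drug was mixed with water and sonified to a creamy consistency, then given as a drench. Animals were sacrificed 3 days after dosing and the intestines were examined for worms.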

Structure (SMILES): Cc1ccc(-c2nc3ccc4nc(C)cc(O)c4c3[nH]2)cc1
- Activity (Rodentolepis nana [1]): 70%
- Activity (Rodentolepis nana [2]): inactive

Structure (SMILES): CCCCCCOc1ccc(C(=N)N(CCCC)CCCC)c2ccccc12 [BUNAMIDINE]
- Activity (Rodentolepis nana [2]): 100%
- Activity (Rodentolepis nana [3]): 59%
- Activity (Rodentolepis nana [4]): 30%
- Activity (Rodentolepis nana [5]): inactive
- Activity (Mus musculus): Toxic

Structure (SMILES): Cc1cc(O)c2c(ccc3nc(-c4ccccc4Cl)[nH]c32)n1
- Activity (Rodentolepis nana [1]): 100%
- Activity (Rodentolepis nana [2]): 100%
- Activity (Rodentolepis nana [3]): 75%
- Activity (Rodentolepis nana [4]): inactive

Structure (SMILES): Oc1c2c(nc3ccc4nc(-c5ccccc5)[nH]c4c13)CCC2
- Activity (Rodentolepis nana [1]): 100%
- Activity (Rodentolepis nana [2]): 100%
- Activity (Rodentolepis nana [3]): 41%
- Activity (Rodentolepis nana [4]): inactive

Structure (SMILES): Cc1cc(O)c2c(ccc3nc(-c4ccco4)[nH]c32)n1 [FURODAZOLE]
- Activity (Taenia crassiceps): Active
- Activity (Rodentolepis nana [1]): 100%
- Activity (Rodentolepis nana [2]): 100%
- Activity (Rodentolepis nana [3]): 100%
- Activity (Rodentolepis nana [4]): 100%
- Activity (Rodentolepis nana [5]): 75%
- Activity (Rodentolepis nana [6]): 57%
- Activity (Rodentolepis nana [7]): 35%
- Activity (Taenia pisiformis): Active
- Activity (Canis familiaris [8]): Toxic
- Activity (Canis familiaris [9]): Toxic
- Activity (Syphacia obvelata [10]): Active
- Activity (Syphacia obvelata [11]): 68%
- Activity (Moniezia): Active

Structure (SMILES): Cc1nc2ccc3nc(-c4ccccc4)[nH]c3c2c(O)c1C
- Activity (Rodentolepis nana [1]): 100%
- Activity (Rodentolepis nana [2]): 100%
- Activity (Rodentolepis nana [3]): 94%
- Activity (Rodentolepis nana [4]): inactive

Structure (SMILES): Cc1cc(O)c2c(ccc3nc(-c4ccccc4)[nH]c32)n1
- Activity (Rodentolepis nana [1]): 100%
- Activity (Rodentolepis nana [2]): 93%
- Activity (Rodentolepis nana [3]): 94%
- Activity (Rodentolepis nana [4]): 77%
- Activity (Rodentolepis nana [5]): inactive

Structure (SMILES): Oc1cc(-c2ccccc2)nc2ccc3nc(-c4ccccc4)[nH]c3c12
- Activity (Rodentolepis nana [1]): 100%
- Activity (Rodentolepis nana [2]): 100%
- Activity (Rodentolepis nana [3]): 82%
- Activity (Rodentolepis nana [4]): inactive

Source: ChEMBL document CHEMBL3244405, “Imidazo[4,5-f]quinolines. 4. Synthesis and anthelmintic activity of a series of imidazo[4,5-f]quinolin-9-ols” (J Med Chem, 1978)
